ChEMBL document CHEMBL1133510, “Synthesis and evaluation of novel steroidal oxime inhibitors of P450 17 (17 alpha-hydroxylase/C17-20-lyase) and 5 alpha-reductase types 1 and 2” (J Med Chem, 2000)
Values joined by “and” are separate entries in the source; they are usually repeats but may differ in a detail not shown here. Equal entries are not always repeated.

Key:
[1] = target: T1, Steroid 17-alpha-hydroxylase/17,20 lyase (Rattus norvegicus, UniProt P11715); assay: Inhibition of rat Cytochrome P450 17
T1 sequence (P11715 whole entry): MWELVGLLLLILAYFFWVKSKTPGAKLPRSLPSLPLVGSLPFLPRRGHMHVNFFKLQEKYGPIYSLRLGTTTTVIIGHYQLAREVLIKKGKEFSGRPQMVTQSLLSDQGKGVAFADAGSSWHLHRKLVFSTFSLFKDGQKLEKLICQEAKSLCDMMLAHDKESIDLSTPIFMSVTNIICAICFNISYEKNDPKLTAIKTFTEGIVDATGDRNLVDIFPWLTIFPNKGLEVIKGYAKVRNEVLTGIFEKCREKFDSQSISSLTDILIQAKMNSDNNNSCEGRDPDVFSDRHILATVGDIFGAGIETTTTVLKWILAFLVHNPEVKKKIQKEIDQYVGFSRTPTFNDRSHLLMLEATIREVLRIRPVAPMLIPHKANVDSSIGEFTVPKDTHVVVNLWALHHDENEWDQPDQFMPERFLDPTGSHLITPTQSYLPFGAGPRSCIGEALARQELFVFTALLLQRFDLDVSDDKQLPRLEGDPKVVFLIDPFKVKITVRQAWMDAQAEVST
Summary of the method: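 Microsomes from rat testes with 25 µM progesterone as substrate. Product measured by RP-HPLC with UV detection. IC50 is the mean of at least two experiments.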

[2] = target: T2, Steroid 17-alpha-hydroxylase/17,20 lyase (Homo sapiens, UniProt P05093); assay: Inhibition of human Cytochrome P450 17
T2 sequence (P05093 whole entry): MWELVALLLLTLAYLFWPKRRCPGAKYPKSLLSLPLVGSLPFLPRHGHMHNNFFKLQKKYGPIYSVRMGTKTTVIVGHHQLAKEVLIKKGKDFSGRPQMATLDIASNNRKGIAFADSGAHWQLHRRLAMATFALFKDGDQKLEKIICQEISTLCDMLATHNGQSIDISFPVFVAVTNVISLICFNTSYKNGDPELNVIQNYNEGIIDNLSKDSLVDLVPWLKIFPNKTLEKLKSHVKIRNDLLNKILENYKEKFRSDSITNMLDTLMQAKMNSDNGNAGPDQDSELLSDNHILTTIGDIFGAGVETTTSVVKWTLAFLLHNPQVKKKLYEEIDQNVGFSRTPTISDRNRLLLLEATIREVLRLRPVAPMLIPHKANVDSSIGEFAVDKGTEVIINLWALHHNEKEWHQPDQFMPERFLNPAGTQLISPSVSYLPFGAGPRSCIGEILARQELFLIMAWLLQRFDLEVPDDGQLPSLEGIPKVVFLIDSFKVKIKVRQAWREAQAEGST
Summary of the method: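 Human testicular microsomes with 25 µM progesterone as substrate. Product quantified by RP-HPLC with UV detection. IC50 is the mean of at least two experiments.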

[3] = target: T1, Steroid 17-alpha-hydroxylase/17,20 lyase; assay: Inhibition of Cytochrome P450 17 from rat testicular microsome at 25 uM progesterone; No inhibition
[4] = target: T2, Steroid 17-alpha-hydroxylase/17,20 lyase; assay: Inhibition of Cytochrome P450 17 of human testicular microsome at 25 uM progesterone; No inhibition
[5] = target: T1, Steroid 17-alpha-hydroxylase/17,20 lyase; assay: Evaluated for the inhibitory activity towards Cytochrome P450 17 rat enzyme using testicular microsome at 25 uM of substrate (progesterone); design: species or system Testis
Summary of the method: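 Testicular microsomes (human for human enzyme, rat for rat enzyme) incubated with progesterone substrate at 25 µM; product measured by RP-HPLC with UV detection. IC50 = concentration giving 50% inhibition, mean of at least two experiments.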

[6] = target: T2, Steroid 17-alpha-hydroxylase/17,20 lyase; assay: Evaluated for the inhibitory activity towards Cytochrome P450 17 human enzyme using testicular microsome at 25 uM of substrate (progesterone); design: species or system Testis
[7] = target: T2, Steroid 17-alpha-hydroxylase/17,20 lyase; assay: Inhibition of Human P450 17 and NADPH-P450 reductase co-expressed in Escherichia coli with 25 uM progesterone
[8] = target: T1, Steroid 17-alpha-hydroxylase/17,20 lyase; assay: Inhibition of Cytochrome P450 17 from rat testicular microsome at 125 uM progesterone; No inhibition
[9] = target: T2, Steroid 17-alpha-hydroxylase/17,20 lyase; assay: Inhibition of Cytochrome P450 17 of human testicular microsomes at 25 uM progesterone
Summary of the method: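 Enzyme source was human testicular microsomes, with progesterone substrate at 25 µM and product determined by RP-HPLC with UV detection. IC50 is the inhibitor concentration giving 50% inhibition, reported as the mean of at least two experiments.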

[10] = target: T3, 3-oxo-5-alpha-steroid 4-dehydrogenase 2 (Homo sapiens, UniProt P31213); assay: Evaluated for the inhibitory activity against human steroid 5-alpha-reductase type 2 from human BPH tissue at 210 nM of testosterone
T3 sequence (P31213 whole entry): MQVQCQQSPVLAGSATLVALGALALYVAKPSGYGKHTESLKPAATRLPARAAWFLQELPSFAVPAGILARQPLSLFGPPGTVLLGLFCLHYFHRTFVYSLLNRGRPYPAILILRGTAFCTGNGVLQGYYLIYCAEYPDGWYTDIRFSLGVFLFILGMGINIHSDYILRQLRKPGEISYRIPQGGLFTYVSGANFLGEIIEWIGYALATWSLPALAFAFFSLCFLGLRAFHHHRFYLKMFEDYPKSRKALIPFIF
Summary of the method: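 Enzyme from prostate homogenate of BPH patients, assayed at pH 5.5 with radiolabeled testosterone at 210 nM; product separated by HPLC. IC50 taken as inhibitor concentration giving 50% inhibition; mean of at least two experiments.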

[11] = target: T4, 3-oxo-5-alpha-steroid 4-dehydrogenase 1 (Homo sapiens, UniProt P18405); assay: Evaluated for the inhibitory activity against human steroid 5-alpha-reductase type I in human DU-145 cell assay at 5 nM of androstenedione; format: cell-based
T4 sequence (P18405 whole entry): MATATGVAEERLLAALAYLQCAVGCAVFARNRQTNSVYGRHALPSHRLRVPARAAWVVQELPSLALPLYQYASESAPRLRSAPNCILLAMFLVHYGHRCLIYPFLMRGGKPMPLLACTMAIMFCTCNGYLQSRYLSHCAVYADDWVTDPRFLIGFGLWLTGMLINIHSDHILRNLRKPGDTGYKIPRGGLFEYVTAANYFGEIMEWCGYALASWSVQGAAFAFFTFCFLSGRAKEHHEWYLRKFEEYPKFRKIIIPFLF
Summary of the method: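 Whole human DU-145 cells as source of type 1 enzyme, incubated with radiolabeled androstenedione at 5 nM; HPLC separation of product. IC50 = inhibitor concentration giving 50% inhibition; mean of at least two experiments.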

[12] = target: T4, 3-oxo-5-alpha-steroid 4-dehydrogenase 1; assay: Inhibition of Human steroid 5-alpha-reductase type I expressed in HEK293 cells; format: cell-based
Summary of the method: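 Human 5α-reductase type 1 cDNA (plasmid pRcCMV-I) stably transfected into HEK293 cells, clones chosen under G418. 300 000 cells/well attached overnight at 37 °C, then fresh DMEM/10% FCS containing 5 nM [3H]androstenedione plus inhibitor (1% DMSO) for 30 min. Supernatant extracted with ether, product measured by HPLC. IC50 taken as mean of at least three experiments.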

[13] = target: T3, 3-oxo-5-alpha-steroid 4-dehydrogenase 2; assay: Inhibition of Human steroid 5-alpha-reductase type II expressed in HEK293 cells; format: cell-based
Summary of the method: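 Stably transfected HEK293 clones expressing full-length human type 1 or type 2 cDNA; 300 000 cells per well attached overnight at 37 °C. Fresh DMEM/10% FCS with 5 nM [3H]androstenedione and inhibitor added, final DMSO 1%. Incubated 30 min (type 1) or 13 min (type 2); supernatant ether-extracted and analysed by HPLC. Mean of at least three experiments.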

[14] = species: Rattus norvegicus; assay: Percent decrease in plasma testosterone after 2 hr; format: functional
Summary of the method: (§1)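 Adult male Sprague-Dawley rats, 7–8 per group, each received one intraperitoneal dose of 0.019 mmol/kg in olive oil/benzyl alcohol (95:5). Blood was drawn by cardiac puncture under diethyl ether anaesthesia at 2 or 6 h. Plasma testosterone was measured by double-antibody [125I]RIA (detection limit 0.1 ng/mL) and compared with vehicle controls.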

[15] = species: Rattus norvegicus; assay: Percent decrease in plasma testosterone after 6 hr; format: functional; summary of the method: as §1

IC50 [3]	IC50 [6] [nM]	IC50 [10]	IC50 [11] [nM]	Structure (SMILES)	IC50 [5] [nM]	further results
–	–	–	–	CC12CCC(O)CC1=CCC1C2CCC2(C)C(c3c[nH]cn3)=CCC12 (configuration not stated)	–	IC50 [1]: 180 nM; IC50 [2]: 40 nM
Not Active	–	–	–	C/C(=N/O)[C@@]1(O)CCC2C3CC=C4CC(O)CCC4(C)C3CCC21C (some centres not stated)	–	IC50 [4]: Not Active
–	–	–	–	C/C(=N/O)[C@H]1CC[C@H]2[C@@H]3CC=C4C[C@@H](O)CC[C@]4(C)[C@H]3CC[C@]12C	–	IC50 [8]: Not Active; IC50 [9]: 1650 nM
–	> 2500	470 nM	900	C/C(CC1CCC2C3CCC4=CC(=O)CCC4(C)C3CCC12C)=N\O (configuration not stated)	3600	–
Not Active	–	430 nM	900	C/C(CC1CCC2C3CC(=O)C4=CC(=O)CCC4(C)C3CCC12C)=N\O (configuration not stated)	–	IC50 [12]: 2900 nM; IC50 [13]: 860 nM; IC50 [4]: Not Active
–	–	–	–	CC(=O)N1CCN(c2ccc(OCC3COC(Cn4ccnc4)(c4ccc(Cl)cc4Cl)O3)cc2)CC1 (configuration not stated) [KETOCONAZOLE]	–	Decrease [14]: 57%; Decrease [15]: 44%
Not Active	> 2500	3200 nM	> 10000	C/C(=N/O)[C@H]1CCC2C3CC(=O)C4=CC(=O)CCC4(C)C3CCC21C (some centres not stated)	–	–
–	> 2500	–	–	C/C(=N/O)C1CC=C2C3CC=C4CC(O)CCC4(C)C3CCC21C (configuration not stated)	> 125000	–

Structure (SMILES)	IC50 [3]	IC50 [6] [nM]	IC50 [10]	IC50 [11] [nM]	IC50 [5] [nM]	further results
C/C(=N/O)C1=CCC2[C@@H]3CC=C4C[C@@H](O)CC[C@]4(C)[C@H]3CC[C@]12C (some centres not stated)	–	170	–	–	> 125000	IC50 [7]: 520 nM
C/C(=N/O)[C@H]1CCC2C3CCC4=CC(=O)CCC4(C)C3CCC21C (some centres not stated)	–	> 2500	580 nM and 1170 nM	1630	> 125000	IC50 [12]: 1770 nM
